Several values for one entry are separate records, joined by “and”; a condition that tells them apart may be missing. Equal entries are not always repeated.
Assay: CRRL conjugation kinetics of BQ with methoxyamine by UV–vis spectroscopy
Format: physicochemical
Conditions: PBS, room temperature
Procedure, shortened: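 BQ (200 μM) was reacted with excess methoxyamine (100 mM and other concentrations) in Dulbecco's PBS at room temperature. Readings were taken in quartz cells, starting immediately after mixing. Repeated UV-vis spectra tracked BQ at 248 nm and QO at 320 nm. Both traces were fitted to pseudo-first-order exponentials to give k′, and the slope of k′ versus [methoxyamine] gave the second-order rate constant.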

In the case of O=C1C=CC(=O)C=C1 [BQ, benzoquinone], the “pseudo-first-order k′ of conversion of BQ to QO” value (BQ 200 μM, methoxyamine 100 mM, UV–vis (248 and 320 nm)) is reported as 4.2 × 10^–3 s^–1 and the “second-order rate constant k for CRRL conjugation (BQ with CH3ONH2 to QO)” value (from plot of k′ versus [methoxyamine], UV–vis) is reported as 3.4 × 10^–2 (±6.5 × 10^–4) M^–1s^–1 and 3.41 × 10^–2 (±6.5 × 10^–4) M^–1s^–1.

Source: article PMC3983135 (Bioconjugate Chemistry, 2014)
